Results taken from ChEMBL document CHEMBL2429801, “3-Ylidenephthalides as a new class of transient receptor potential channel TRPA1 and TRPM8 modulators” (Bioorg Med Chem Lett, 2013).

What was measured:
[1] = molecular target: Transient receptor potential cation channel subfamily A member 1 (Rattus norvegicus) (UniProt Q6RI86); assay: Agonist activity at rat recombinant TRPA1 overexpressed in HEK293 cells assessed as induction of intracellular calcium influx by Fluo-4-AM dye-based spectrofluorimetric analysis relative to allyl isothiocyanate; type: cell-based
Transient receptor potential cation channel subfamily A member 1 (Rattus norvegicus), sequence (Q6RI86 whole entry): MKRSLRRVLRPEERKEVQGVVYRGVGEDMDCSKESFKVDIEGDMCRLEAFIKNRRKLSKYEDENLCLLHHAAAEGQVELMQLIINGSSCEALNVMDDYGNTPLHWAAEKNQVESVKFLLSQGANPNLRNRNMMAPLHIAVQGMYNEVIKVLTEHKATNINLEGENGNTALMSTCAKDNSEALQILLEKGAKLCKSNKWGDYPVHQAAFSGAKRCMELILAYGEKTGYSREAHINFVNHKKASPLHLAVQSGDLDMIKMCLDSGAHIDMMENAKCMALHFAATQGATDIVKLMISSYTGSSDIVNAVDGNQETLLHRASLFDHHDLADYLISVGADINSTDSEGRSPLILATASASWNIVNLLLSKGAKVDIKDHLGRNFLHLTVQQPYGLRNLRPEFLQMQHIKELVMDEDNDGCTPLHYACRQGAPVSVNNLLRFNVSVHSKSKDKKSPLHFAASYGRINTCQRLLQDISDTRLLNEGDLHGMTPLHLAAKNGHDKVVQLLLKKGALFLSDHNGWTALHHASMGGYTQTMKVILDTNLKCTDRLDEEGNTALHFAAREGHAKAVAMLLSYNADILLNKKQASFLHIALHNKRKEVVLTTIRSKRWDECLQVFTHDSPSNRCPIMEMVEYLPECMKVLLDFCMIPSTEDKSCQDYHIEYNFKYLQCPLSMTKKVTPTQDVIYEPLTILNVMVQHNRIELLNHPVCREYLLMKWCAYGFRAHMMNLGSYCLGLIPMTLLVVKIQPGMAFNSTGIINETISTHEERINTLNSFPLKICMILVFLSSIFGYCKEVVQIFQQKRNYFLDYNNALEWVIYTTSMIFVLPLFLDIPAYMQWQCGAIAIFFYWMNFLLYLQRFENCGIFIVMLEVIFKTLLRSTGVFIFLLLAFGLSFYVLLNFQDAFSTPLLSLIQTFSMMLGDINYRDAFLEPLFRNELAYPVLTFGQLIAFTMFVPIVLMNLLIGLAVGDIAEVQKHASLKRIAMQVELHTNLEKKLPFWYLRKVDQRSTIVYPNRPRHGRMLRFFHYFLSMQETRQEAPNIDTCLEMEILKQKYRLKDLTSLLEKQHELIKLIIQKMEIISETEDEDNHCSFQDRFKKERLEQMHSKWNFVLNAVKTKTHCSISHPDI

[2] = molecular target: T1, Transient receptor potential cation channel subfamily M member 8 (Rattus norvegicus, UniProt Q8R455); assay: Antagonist activity at rat recombinant TRPM8 overexpressed in HEK293 cells assessed as inhibition of icilin-induced intracellular calcium influx preincubated for 5 mins followed by icilin challenge by Fluo-4-AM dye-based spectrofluorimetric analysis; type: cell-based
T1 sequence (Q8R455 whole entry): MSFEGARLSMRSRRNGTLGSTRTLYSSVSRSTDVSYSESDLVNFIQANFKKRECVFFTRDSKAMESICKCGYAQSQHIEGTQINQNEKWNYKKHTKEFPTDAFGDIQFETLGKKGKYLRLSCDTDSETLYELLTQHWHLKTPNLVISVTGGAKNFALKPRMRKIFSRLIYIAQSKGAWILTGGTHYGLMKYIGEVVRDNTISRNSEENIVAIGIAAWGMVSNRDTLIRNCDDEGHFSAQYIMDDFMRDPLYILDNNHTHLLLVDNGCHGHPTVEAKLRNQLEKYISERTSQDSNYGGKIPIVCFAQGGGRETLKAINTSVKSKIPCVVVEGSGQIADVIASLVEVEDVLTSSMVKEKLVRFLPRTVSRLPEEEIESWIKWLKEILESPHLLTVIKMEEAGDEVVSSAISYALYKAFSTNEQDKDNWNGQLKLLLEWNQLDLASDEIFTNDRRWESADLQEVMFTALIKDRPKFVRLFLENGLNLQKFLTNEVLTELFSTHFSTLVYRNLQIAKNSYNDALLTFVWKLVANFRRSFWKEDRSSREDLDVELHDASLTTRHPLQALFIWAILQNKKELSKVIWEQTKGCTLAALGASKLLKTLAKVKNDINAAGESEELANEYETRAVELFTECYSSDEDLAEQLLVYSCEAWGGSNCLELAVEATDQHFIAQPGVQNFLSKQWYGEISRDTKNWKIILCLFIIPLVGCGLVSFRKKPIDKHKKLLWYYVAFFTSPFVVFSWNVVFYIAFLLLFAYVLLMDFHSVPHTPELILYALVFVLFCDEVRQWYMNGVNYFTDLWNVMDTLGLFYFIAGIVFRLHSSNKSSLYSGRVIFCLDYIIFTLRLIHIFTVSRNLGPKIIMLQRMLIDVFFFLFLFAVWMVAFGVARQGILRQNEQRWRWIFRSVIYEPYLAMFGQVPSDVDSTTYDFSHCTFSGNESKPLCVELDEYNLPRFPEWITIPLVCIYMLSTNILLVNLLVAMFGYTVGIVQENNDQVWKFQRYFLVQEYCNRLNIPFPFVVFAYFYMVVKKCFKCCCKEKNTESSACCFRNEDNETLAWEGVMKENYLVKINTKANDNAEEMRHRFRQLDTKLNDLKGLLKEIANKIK

[3] = molecular target: T2, Transient receptor potential cation channel subfamily A member 1 (Rattus norvegicus, UniProt Q6RI86); assay: Agonist activity at rat recombinant TRPA1 overexpressed in HEK293 cells assessed as induction of intracellular calcium influx by Fluo-4-AM dye-based spectrofluorimetric analysis; type: cell-based
T2 sequence (Q6RI86 whole entry): as the sequence (Q6RI86 whole entry) above

[4] = molecular target: T2, Transient receptor potential cation channel subfamily A member 1; assay: Antagonist activity at rat recombinant TRPA1 overexpressed in HEK293 cells assessed as inhibition of allyl isothiocyanate-induced intracellular calcium influx preincubated for 5 mins followed by allyl isothiocyanate challenge by Fluo-4-AM dye-based spectrofluorimetric analysis; type: cell-based
Procedure, shortened: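 Test compounds were preincubated for 5 min in the cuvette with Fluo-4-loaded rat TRPA1-HEK293 cells in Tyrode's buffer, followed by 100 µM AITC challenge.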

[5] = molecular target: T1, Transient receptor potential cation channel subfamily M member 8; assay: Antagonist activity at rat recombinant TRPM8 overexpressed in HEK293 cells assessed as inhibition of menthol-induced intracellular calcium influx preincubated for 5 mins followed by menthol challenge by Fluo-4-AM dye-based spectrofluorimetric analysis; type: cell-based
[6] = molecular target: Transient receptor potential cation channel subfamily M member 8 (Rattus norvegicus) (UniProt Q8R455); assay: Agonist activity at rat recombinant TRPM8 overexpressed in HEK293 cells assessed as induction of intracellular calcium influx by Fluo-4-AM dye-based spectrofluorimetric analysis relative to ionomycin; type: cell-based; design: concentration or dose not given beside the values
Transient receptor potential cation channel subfamily M member 8 (Rattus norvegicus), sequence (Q8R455 whole entry, looked up): as the sequence (Q8R455 whole entry) above

[7] = molecular target: T3, Transient receptor potential cation channel subfamily A member 1 (Homo sapiens, UniProt O75762); assay: Antagonist activity at TRPA1 (unknown origin) assessed as inhibition of mustard oil-activated […]
T3 sequence (O75762 whole entry): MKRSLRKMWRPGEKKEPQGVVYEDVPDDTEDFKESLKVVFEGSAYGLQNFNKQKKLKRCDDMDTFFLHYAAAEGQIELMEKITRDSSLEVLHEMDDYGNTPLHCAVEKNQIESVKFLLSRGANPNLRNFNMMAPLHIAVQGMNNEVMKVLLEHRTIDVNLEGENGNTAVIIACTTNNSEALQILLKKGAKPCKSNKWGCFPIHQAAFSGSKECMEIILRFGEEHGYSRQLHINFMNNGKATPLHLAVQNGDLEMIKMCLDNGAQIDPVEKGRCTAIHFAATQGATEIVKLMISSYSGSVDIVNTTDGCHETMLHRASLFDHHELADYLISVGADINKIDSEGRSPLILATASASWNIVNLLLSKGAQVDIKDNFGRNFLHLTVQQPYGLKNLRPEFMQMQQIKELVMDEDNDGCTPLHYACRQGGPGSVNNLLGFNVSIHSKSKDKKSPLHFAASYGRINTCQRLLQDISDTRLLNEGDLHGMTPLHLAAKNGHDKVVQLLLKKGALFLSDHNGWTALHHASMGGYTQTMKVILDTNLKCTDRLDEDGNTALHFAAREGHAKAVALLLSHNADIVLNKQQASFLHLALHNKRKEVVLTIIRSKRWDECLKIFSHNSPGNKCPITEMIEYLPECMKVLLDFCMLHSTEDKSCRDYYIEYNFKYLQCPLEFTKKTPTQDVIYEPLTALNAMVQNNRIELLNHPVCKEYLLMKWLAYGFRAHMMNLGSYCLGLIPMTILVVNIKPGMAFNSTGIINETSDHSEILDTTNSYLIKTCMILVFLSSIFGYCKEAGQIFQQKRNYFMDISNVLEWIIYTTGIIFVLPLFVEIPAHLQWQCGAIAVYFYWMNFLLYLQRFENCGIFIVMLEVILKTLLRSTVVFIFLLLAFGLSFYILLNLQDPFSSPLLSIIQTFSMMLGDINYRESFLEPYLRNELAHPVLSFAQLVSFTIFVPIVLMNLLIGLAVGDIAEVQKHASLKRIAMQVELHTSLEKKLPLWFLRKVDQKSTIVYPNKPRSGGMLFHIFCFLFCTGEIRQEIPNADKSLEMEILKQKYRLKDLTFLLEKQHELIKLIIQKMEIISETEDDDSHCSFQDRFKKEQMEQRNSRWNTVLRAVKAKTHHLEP
Procedure, shortened: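 Rat TRPA1 stably expressed in HEK293 cells grown in EMEM with 10% FBS. Cells were loaded with Fluo-4-AM (4 µM) for 1 h at room temperature, then suspended in Tyrode's buffer pH 7.4. Compound was added 5 min before 100 µM allyl isothiocyanate. Ca2+ fluorescence (ex 488/em 516 nm) was read at 25 °C, with the agonist-alone response set as 100%.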

[8] = molecular target: T1, Transient receptor potential cation channel subfamily M member 8; assay: Agonist activity at rat recombinant TRPM8 overexpressed in HEK293 cells assessed as induction of intracellular calcium influx by Fluo-4-AM dye-based spectrofluorimetric analysis; type: cell-based
[9] = molecular target: T3, Transient receptor potential cation channel subfamily A member 1; assay: Agonist activity at TRPA1 (unknown origin)

| SMILES | Efficacy [1] | IC50 [2] | EC50 [3] | IC50 [4] | IC50 [5] | Efficacy [6] | IC50 [7] | EC50 [8] | EC50 [9] |
| --- | --- | --- | --- | --- | --- | --- | --- | --- | --- |
| O=C1O/C(=C\c2ccc(Cl)cc2)c2ccccc21 | 112% | 14.9 µM | 2 µM | 1.5 µM | 48.1 µM | < 10% |  |  |  |
| CCC/C=C1\OC(=O)c2ccccc21 (mixture of isomers) [Z-butylidenephthalide] |  |  |  |  |  |  | 23 µM |  |  |
| COc1ccc(/C=C2\OC(=O)c3ccccc32)cc1 | 65.1% | 3.4 µM | 1.3 µM | 2.2 µM | 11.3 µM | 12.9% |  | 1.8 µM |  |
| CC/C=C1\OC(=O)c2c(C)cc(C)cc21 | 43.7% | 7.7 µM | 15.8 µM | 36.3 µM | 12.1 µM | < 10% |  |  |  |
| CCC/C=C1\OC(=O)c2ccccc21 | < 10% |  |  |  |  | < 10% |  |  |  |
| CCC/C=C1\OC(=O)C2=C1CCC=C2 [LIGUSTILIDE] |  |  |  |  |  |  |  |  | 44 µM |
| C=C1OC(=O)c2cc(F)ccc21 | 10.2% | > 200 µM | 32.2 µM | > 100 µM | > 200 µM | < 10% |  |  |  |
| C=C1OC(=O)c2c(C)cc(C)cc21 | 85.1% | 90.1 µM | 17.2 µM | 34 µM | 128 µM | < 10% |  |  |  |
| C/C=C1\OC(=O)c2ccc(OC)cc21 | 24.6% | 161 µM | 21.7 µM | > 100 µM | > 200 µM | < 10% |  |  |  |
| Cc1cc(C)c2c(c1)/C(=C/c1ccccc1)OC2=O | 117% | 1 µM | 1.1 µM | 0.8 µM | 1.9 µM | < 10% |  |  |  |
| Cc1ccc(/C=C2\OC(=O)c3ccccc32)cc1 | 126% | 7.2 µM | 4.3 µM | 2.4 µM | 25.1 µM | < 10% |  |  |  |
| O=C1O/C(=C\c2ccccc2)c2ccccc21 | 93.6% | 8.3 µM | 3 µM | 2.9 µM | 10.2 µM | < 10% |  |  |  |
| CCC/C=C1\OC(=O)c2ccccc21 [Z-butylidenephthalide] |  | 141 µM |  | 44.5 µM | 153 µM |  |  |  |  |
